Source: PubChem
In the library only some 5.1% were active in any assay of this set; here they are far more common.
STAT1 blocker: STAT1 signaling inhibition; 200,000 tested, 0.35% active; inhibition, % at 5.5 µM; AID 920; NIH 3T3 STAT1-luciferase reporter, IFN-gamma, luminescence;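 active means inhibition above a set limit, the mean inhibition across all tested compounds plus 3 SD, cut at about 34% in these data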
STAT3 act: activators of IL-6 induced STAT3 signaling. U3A cells, IL-6 STAT3-luciferase reporter, luminescence; 100% = signal with IL-6 EC80 alone. activation (% of control), % at 5.6 µM. 190,000 tested, 0.91% active. AID 871;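 active means activation above the screen-wide mean of compound activation plus 3 SD, cut at about 130% in these data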
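Test system: STAT3-luciferase reporter U3A cells; Detection: reporter luminescence signal; Times: 1 h compound pre-exposure, 6 h IL-6 stimulation, 37 °C; Benchmarks: IL-6-only high control; Also added: IL-6 stimulus at 33 ng/mL final.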
NF-kB neuron act: NF-kB expression increase, human neuronal cells | NF-kB reporter expression; hits give high values | fold change at 12.5 µM | 190,000 tested, 1.6% active | AID 1239; in the data active means fold change above about 3.3
APP 5'UTR act: APP 5'UTR luciferase reporter activation; SH-SY5Y APP 5'UTR luciferase reporter, luminescence; zero percent = DMSO vehicle wells; activation, % at 2 µM; 190,000 tested, 1% active; AID 1276;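 active means activation above a set limit, based on mean plus 3 SD of controls, cut at about 140% in these data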
STAT1 act: increases IFN-gamma driven STAT1 reporter signal; AID 932; 200,000 tested, 2.6% active; NIH 3T3 STAT1-luciferase reporter, luminescence; 100% = IFN-gamma alone, no compound; activation (% of control), % at 5.5 µM;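 active means activation above the screen-wide mean activation plus 3 SD, cut at about 130% in these data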
STAT3 blocker: inhibitors of IL-6 induced STAT3 signaling; U3A cells, IL-6 STAT3-luciferase reporter, luminescence; host cell line lacks STAT1; inhibition, % at 5.5 µM; 190,000 tested, 0.89% active;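 active means inhibition above the mean inhibition across all screened compounds plus 3 SD, cut at about 44% in these data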
Of the large screens only hits and unclear results are named; the others gave an inactive call.

CCOc1ccc2nc(N3C(=O)/C(=C/c4ccccc4)NC3=S)sc2c1	STAT1 act 137
C/C(=N\OCC(=O)Nc1c(C)cc(C)cc1C)c1ccc2c(c1)OCCO2	none
Oc1oc(-c2ccccc2)nc1/C=N/c1nccs1	none
Oc1ccc(Cl)cc1-c1cc(-c2ccco2)[nH]n1	STAT3 act 134
Cc1cc([N+](=O)[O-])ccc1N(C)C	none
CN(C(=O)COc1ccc(Cl)cc1Cl)c1nnc(C23CC4CC(CC(C4)C2)C3)s1	none
COc1ccc(CCNC(=O)c2cc3c(C)nccc3[nH]c2=O)cc1OC	none
N#Cc1c(NCCO)nc(NCc2ccccc2)c2c1CCN(Cc1ccccc1)C2	NF-kB neuron act 5.81
COc1cc(OC)cc(C(=O)Nn2cc(C(=O)Nc3ccccc3F)c3ccccc3c2=O)c1	STAT3 act 134
Cc1ccc(NC(=O)n2ccc(-c3ccc(-n4ccnc4)cc3)n2)cc1	STAT1 act 135
COc1cccc(-c2nc(NC(C)C)c3ccccc3n2)c1O	STAT3 act 134
Cc1ccccc1C(=O)N/N=C/c1ccsc1C	STAT1 act 132.7
Cc1ccccc1NCC(=O)N/N=C\C=C\c1cccc([N+](=O)[O-])c1	none
CCc1ccc(/C=N/NC(=O)c2cc(-c3ccccc3OC)nc3ccccc23)s1	none (no result: APP 5'UTR act)
Cc1ccc2c(c1)C(=O)C(=O)N2CCOc1ccccc1	NF-kB neuron act 3.6
COC1=C(Nc2ccc(C)cc2)C(=O)c2ccccc2C1=O	none
Cc1ccc2c(c1)NC(=O)c1cccnc1N2	STAT1 act 139.3
O=C(CSc1ncnc2ccccc12)c1ccco1	NF-kB neuron act 5.6, APP 5'UTR act 146, STAT1 act 132
CCOc1ccc(/C=C/C(=O)c2ccccc2)cc1OC	APP 5'UTR act 144
Cc1ccc2c(c1)c1ncnc(N3CCC4(CC3)OCCO4)c1n2C	STAT3 act 135
O=[N+]([O-])c1ccc2oc(-c3ccccc3)nc2c1	NF-kB neuron act 4.2, STAT1 act 145
COC(=O)c1cccc(COC(=O)c2cccnc2SC)c1	NF-kB neuron act 3.5
O=C(Nc1nnc(-c2ccncc2)s1)C1CCCO1 (configuration not stated)	none
COc1nc(C)ccc1-c1noc(-c2ccccn2)n1	NF-kB neuron act 4.2
O=C(/C=C/c1ccco1)Nc1cccnc1	none (no result: NF-kB neuron act)
CC1CCCCN1CCCNC(=O)c1cc(Br)c(Br)[nH]1 (configuration not stated)	none
COC1=C(Nc2ccccc2)C(=O)c2ccccc2C1=O	STAT3 act 134
Cc1ccc(NC(=O)CCC(=O)NNC(=O)/C=C/C(=O)O)c(C)c1	none
CCCNC(=O)C1CCN(c2cc(-c3ccccc3)nc3ncnn23)CC1	none
COC(=O)c1sccc1NC(=O)c1cccc(OC)c1	STAT3 act 135
COc1ccc(C(C#N)N2CCC(c3ccccc3)=N2)cc1OC (configuration not stated)	none
COC(=O)CCn1[nH]c(=O)c2ccccc2c1=O	none
